Usually IC50 stands for the concentration needed to halve the response being measured. As usually defined, the T/C is the result in the treated group divided by that in the control group, in per cent.

Here are results for 20 compounds from ChEMBL document CHEMBL3414539, “Quantum chemistry calculation-aided structural optimization of combretastatin A-4-like tubulin polymerization inhibitors: improved stability and biological activity” (J Med Chem, 2015).

The test system of data set [1] is HT-29. Put plainly: Growth inhibition of human HT-29 cells by MTT assay. It is filed as functional, cell-based. Summed up: (§1)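 MTT assay in SKOV3 ovarian and HT-29 colon carcinoma cells, absorbance read at 570 nm. Triplicate wells in at least three independent assays; average IC50 reported.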
(In general: Formazan colour is commonly taken as a measure of viable cells.)

For data set [2], the system named is SK-OV-3. Description: Growth inhibition of human SKOV3 cells by MTT assay. It is filed as functional, cell-based. The essentials: as §1
Data set [3] in a line: Stability assessed as cis-trans isomerization equilibrium by mesuring remaining compound level at 1.5 x 10^-2 M exposed to UV-visible light irradiation after 1.5 hrs by LC-HRMS method. The data set is classed as physicochemical. The conditions noted are these: read-out: Stability.
Data set [4] is described as follows: Stability assessed as cis-trans isomerization equilibrium by mesuring remaining compound level at 1.5 x 10^-2 M exposed to UV-visible light irradiation after 22 hrs by LC-HRMS method. The data set is classed as physicochemical. The conditions noted are these: read-out: Stability.
The nature of data set [5]: Stability assessed as cis-trans isomerization equilibrium at 1.5 x 10^-2 M under natural light conditions after 7 days by LC-HRMS method. The data set is classed as physicochemical. The conditions noted are these: 168 h, 15000 µM.
For data set [6], the target named is Tubulin (Bos taurus, UniProt Q6B856+Q862L2+Q862F3). Put plainly: Inhibition of bovine brain tubulin polymerization incubated for 60 mins by microplate reader based turbidimetry.
In data set [7] the test system is HT-29. Put plainly: Antitumor activity against human HT-29 cells xenografted in BALB/c mouse assessed as reduction in tumor volume at 50 and 150 mg/kg, ip administered once daily and measured on day 18. The data set is classed as functional, organism-based. Also noted: dose 150 mg/kg. Summed up:
(§2)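 Female BALB/c nude mice (18–20 g) bearing HT-29 xenografts of around 100 mm³, randomized into six animals/treatment and twelve controls. Drug or vehicle given ip once a day for 18 days. Tumor volume and body weight recorded on d0 and d18. T/C (%) derived from relative tumor volume (Vt/Vo). Body weight change given as mean in g.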

Data set [8] deals with HT-29. Put plainly: Antitumor activity against human HT-29 cells xenografted in BALB/c mouse assessed as reduction in tumor volume at 150 mg/kg, ip administered once daily for 18 days. It is filed as functional. Conditions: route intraperitoneal. The essentials:
as §2
(In general: A xenograft is tissue or cells of one species grown in another, often human tumour cells in immunodeficient mice.)

Data set [9] has as its system HT-29. Description: Antitumor activity against human HT-29 cells xenografted in BALB/c mouse assessed as reduction in tumor volume at 50 mg/kg, ip administered once daily for 18 days. It is filed as functional. Conditions: route intraperitoneal. The essentials: as §2
The test system of data set [10] is Mus musculus. Description: Toxicity in human HT-29 cells xenografted BALB/c mouse assessed as change in body weight at 150 mg/kg, ip administered once daily for 18 days (reference value: 2.5 g). Also noted: dose 150 mg/kg, route intraperitoneal. It is filed as organism-based. Conditions: in vivo, 432 h. The essentials:
as §2

Data set [11] has as its system Mus musculus. Description: Toxicity in human HT-29 cells xenografted BALB/c mouse assessed as change in body weight at 50 mg/kg, ip administered once daily for 18 days (reference value: 2.5 g). Conditions: in vivo, 432 h. It is filed as organism-based. Also noted: dose 50 mg/kg, route intraperitoneal.

As to `COc1ccc(/C=C2\c3cc(OC)c(OC)c(OC)c3CC[C@@H]2O)cc1C(N)=O`, the concentration for half-maximal inhibition (IC50) in [1] came to 550 nM; in data set [2], 1440 nM.

Take `COc1ccc(/C=C2\c3cc(OC)c(OC)c(OC)c3CC[C@H]2O)cc1O`: the IC50 in data set [1] is 790 nM; in [2], 1590 nM.

On to `COc1ccc(/C=C2\c3cc(OC)c(OC)c(OC)c3CC[C@@H]2O)cc1[N+](=O)[O-]`, for which the IC50 is 1590 nM in data set [1] and 4640 nM in data set [2].

As to `COc1ccc(/C=C2\c3cc(OC)c(OC)c(OC)c3CC[C@@H]2O)cc1`, the remaining at 1.5 h, 15000 µM in data set [3] is 99.4%. The remaining at 22 h, 15000 µM in [4] was found to be 92.6%. Also, the Stability entry in data set [5] is “Stable”. Also, the half-maximal inhibitory concentration (IC50) in [1] was 2460 nM; in data set [2], 7030 nM; in data set [6] it was > 10000 nM.

`COc1ccc(/C=C2\c3cc(OC)c(OC)c(OC)c3CC[C@@H]2O)cc1C#N`: the IC50 in [1] is 5 nM; in [2] it was 20 nM.

`COc1ccc(/C=C2\c3cc(OC)c(OC)c(OC)c3CC[C@H]2O)cc1[N+](=O)[O-]`: the IC50 in data set [1] and in [2] was > 10000 nM each time.

Turning to `COc1ccc(/C=C2\c3cc(OC)c(OC)c(OC)c3CC[C@@H]2O)cc1N`, the values for the IC50 in data set [1] and in data set [2] were 160 nM and 740 nM, respectively.

Take `COc1ccc2c(c1)CC[C@H](O)/C2=C/c1cc(OC)c(OC)c(OC)c1`: in [3], the remaining at 1.5 h, 15000 µM is 98.9%. In [4], the remaining at 22 h, 15000 µM is 90.2%. Moreover, the Stability entry in data set [5] is reported as “Stable”. The half-maximal inhibitory concentration (IC50) was 1 nM in data set [1], 1 nM in data set [2] and 410 nM in data set [6]. In addition, the inhibition entry in data set [7] is “Dose-dependent effect”. In addition, the results for the T/C in data set [8] and in data set [9] were 37% and 61%, respectively. Further, the results for the Activity in data set [10] and in [11] were 1.8 g and 2.3 g, respectively.

Regarding `COc1ccc(/C=C2\c3cc(OC)c(OC)c(OC)c3CC[C@@H]2O)cc1C`, the IC50 came out at 2560 nM in data set [1] and 730 nM in data set [2].

`COc1ccc(/C=C2\c3cc(OC)c(OC)c(OC)c3CC[C@H]2O)cc1F`: the results for the half-inhibitory concentration (IC50) in data set [1] and in data set [2] were 220 nM and 720 nM, respectively.

As to `COc1ccc(/C=C2\c3cc(OC)c(OC)c(OC)c3CC[C@H]2O)cc1C(N)=O`, the concentration for half-maximal inhibition (IC50) in data set [1] is 550 nM; in [2] it was 1920 nM.

Regarding `COc1ccc(/C=C2\c3cc(OC)c(OC)c(OC)c3CC[C@H]2O)cc1C#N`, the concentration for half-maximal inhibition (IC50) in [1] came to 200 nM; in [2], 600 nM.

Regarding `COc1ccc(/C=C\c2cc(OC)c(OC)c(OC)c2)cc1O` [COMBRETASTATIN A4], the remaining at 1.5 h, 15000 µM in data set [3] was determined as 99.1%. Besides, the remaining at 22 h, 15000 µM in data set [4] stood at 84%. Besides, the Stability result in data set [5] is listed as “Stable”. Moreover, the IC50 in data set [1] and in data set [2] was 1 nM in each case. Further, in data set [9], the T/C was determined as 52%. Moreover, the Activity in [11] was determined as 1.7 g.

With `COc1ccc2c(c1)CCC(=O)/C2=C/c1cc(OC)c(OC)c(OC)c1`, the remaining at 1.5 h, 15000 µM in data set [3] was 52.8%. Also, the half-maximal inhibitory concentration (IC50) came out at 130 nM in [1], 2 nM in [2] and 3930 nM in data set [6].

With `COc1ccc(/C=C2\c3cc(OC)c(OC)c(OC)c3CC[C@H]2O)cc1C`, the concentration for half-maximal inhibition (IC50) turned out to be 3970 nM in data set [1] and 1340 nM in data set [2].

`COc1ccc(/C=C2\c3cc(OC)c(OC)c(OC)c3CC[C@@H]2O)cc1O`: the results for the half-maximal inhibitory concentration (IC50) in data set [1] and in data set [2] were 260 nM and 1060 nM, respectively.

Take `COc1ccc(/C=C2\c3cc(OC)c(OC)c(OC)c3CC[C@H]2O)cc1`: the remaining at 1.5 h, 15000 µM in [3] is 99.1%. Further, the remaining at 22 h, 15000 µM in data set [4] came out at 93%. The Stability entry in data set [5] is given as “Stable”. The figures for the 50% inhibitory concentration (IC50) in [1], in [2] and in data set [6] were 2600 nM, 3780 nM and > 10000 nM, respectively.

Regarding `COc1ccc(/C=C2\c3cc(OC)c(OC)c(OC)c3CC[C@@H]2O)cc1F`, the concentration for half-maximal inhibition (IC50) in [1] turned out to be 3 nM; in [2] it was 1 nM; in data set [6], 5700 nM.

As to `COc1ccc(/C=C2\c3cc(OC)c(OC)c(OC)c3CC[C@H]2O)cc1N`, the IC50 was determined as 910 nM in data set [1] and 1870 nM in data set [2].

For `COc1ccc2c(c1)CC[C@@H](O)/C2=C/c1cc(OC)c(OC)c(OC)c1`, the remaining at 1.5 h, 15000 µM in [3] was found to be 99.2%. Further, in data set [4], the remaining at 22 h, 15000 µM stood at 92%. Besides, in [5], the Stability result is “Stable”. In addition, the half-inhibitory concentration (IC50) is 900 nM in [1], 2020 nM in data set [2] and > 10000 nM in data set [6].
